From ChEMBL document CHEMBL5385854, “Discovery of PPARγ and glucocorticoid receptor dual agonists to promote the adiponectin and leptin biosynthesis in human bone marrow mesenchymal stem cells” (Eur J Med Chem, 2023) come the findings set out here.

Each structure is given as a SMILES string. The source made the active and inactive calls. The calls are words filed in the database; no cut-off is given here.

A short description of assay [1]: Induction of leptin biosynthesis in human BMMSC cells assessed as leptin level at 1 uM measured after 7 days by ELISA (RVB = 18 + /- 18 pg/ml). The class given is functional, Mesenchymal stem cells. The settings on record: time 7 day. Background: ELISA stands for enzyme-linked immunosorbent assay.
Assay [2] can be described thus: Induction of adiponectin biosynthesis in human BMMSC cells assessed as adiponectin level at 10 uM measured after 7 days by ELISA (IDX Control = 100 +/- 57 pg/ml). The assay is classed as functional, Mesenchymal stem cells. The settings on record: time 7 day.
Assay [3] is described as follows: Induction of leptin biosynthesis in human BMMSC cells assessed as leptin level at 10 uM measured after 7 days by ELISA (RVB = 18 + /- 18 pg/ml). The settings on record: time 7 day. The class given is functional, Mesenchymal stem cells.
Assay [4] in a line: Induction of adiponectin biosynthesis in human BMMSC cells assessed as fold increase in production at 30 uM measured after 7 days by ELISA relative to IDX control. The class given is functional, Mesenchymal stem cells. The note with it: time 7 day, 168 h. The essentials: (§1)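 Human bone-marrow MSCs grown in low-glucose DMEM (1 g/L) with 10% FBS, 1% penicillin-streptomycin and 1% Glutamax. Compounds were given in adipogenic IDX medium, refreshed on days 3 and 6. On day 7, supernatant adiponectin was quantified by Quantikine ELISA against the IDX control. Mean ± SD, n = 3 independent experiments; one-way ANOVA with post-hoc tests.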

Assay [5] is described as follows: Induction of leptin biosynthesis in human BMMSC cells assessed as fold increase in production at 30 uM measured after 10 days by ELISA relative to control. The note with it: time 10 day.
The subject of assay [6] is Mesenchymal stem cells. The experiment in a line: Induction of adipogenesis in human BMMSC cells assessed as increase in lipid droplet accumulation at 5 uM after 7 days by Oil red O and hematoxylin staining based assay relative to IDX control. The settings on record: time 7.0 day. The class given is functional, cell-based. The method, boiled down: (§2)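 hBM-MSCs grown in low-glucose DMEM (1 g/L) with 10% FBS, Glutamax and penicillin-streptomycin, then differentiated in IDX medium containing compound, refreshed on days 3 and 6. On day 7, cells fixed in 10% neutral buffered formalin for 40 min and stained with 0.2% Oil Red O for 15 min, nuclei with hematoxylin. Dye eluted in isopropanol and read at 540 nm against IDX control.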

The nature of assay [7]: Induction of adiponectin biosynthesis in human BMMSC cells assessed as adiponectin level at 5 uM measured after 7 days by ELISA (IDX Control = 100 +/- 57 pg/ml). The assay is classed as functional, Mesenchymal stem cells. The settings on record: time 7 day. The method, boiled down: as §1
Assay [8] is described as follows: Induction of leptin biosynthesis in human BMMSC cells assessed as leptin level at 5 uM measured after 7 days by ELISA (RVB = 18 + /- 18 pg/ml). The assay is classed as functional, Mesenchymal stem cells. The note with it: time 7 day.
Assay [9] deals with Mesenchymal stem cells. The experiment in a line: Induction of adipogenesis in human BMMSC cells assessed as increase in lipid droplet accumulation at 30 uM after 7 days by Oil red O and hematoxylin staining based assay relative to IDX control. The assay is classed as functional, cell-based. The settings on record: time 7.0 day. The essentials: as §2
The nature of assay [10]: Induction of adiponectin biosynthesis in human BMMSC cells assessed as adiponectin level at 300 uM measured after 7 days by ELISA (IDX Control = 100 +/- 57 pg/ml). The note with it: time 7 day. The class given is functional, Mesenchymal stem cells. The method, boiled down: as §1
Assay [11] can be described thus: Induction of leptin biosynthesis in human BMMSC cells assessed as leptin level at 300 uM measured after 7 days by ELISA (RVB = 18 + /- 18 pg/ml). The assay is classed as functional, Mesenchymal stem cells. The note with it: time 7 day.
Assay [12] can be described thus: Induction of adiponectin biosynthesis in human BMMSC cells assessed as adiponectin level measured after 7 days by ELISA. The settings on record: Mesenchymal stem cells, 168 h.

Turning to `C[C@@H]1C[C@H]2[C@@H]3CCC4=CC(=O)C=C[C@]4(C)[C@@]3(F)[C@@H](O)C[C@]2(C)[C@@]1(O)C(=O)CO` [DEXAMETHASONE], the Activity in [1] was 632 pg/mL.

On to `COc1cc(/C=C/C(=O)c2c(O)cc(C)oc2=O)ccc1F`, for which the Activity in [2] was 567 pg/mL; in [3] it was 40 pg/mL.

`Cc1cc(O)c(C(=O)/C=C/c2ccc3c(c2)OCO3)c(=O)o1`: the figures for the Activity in [2] and in assay [3] were 208 pg/mL and 91 pg/mL, respectively.

With `COc1cc(/C=C/C(=O)c2c(O)cc(C)oc2=O)ccc1O` (stereo in doubt; form 1) [listing 1 of 2 here], the “fold change (FC)” value in [4] stood at 3.3.

Regarding `Cc1cc(O)c(C(=O)/C=C/c2ccc(C)c(C)c2)c(=O)o1`, the results for the Activity in assay [2] and in assay [3] were 438 pg/mL and 17 pg/mL, respectively.

In the case of `COc1cc(/C=C/C(=O)c2c(O)cc(C)oc2=O)ccc1O` (stereo in doubt; form 2), the “fold change (FC)” value in assay [4] worked out at 3.18; in assay [5] it was 2.58. The Activity was determined as 399 pg/mL in assay [2] and 82 pg/mL in assay [3].

Consider `COc1ccc(Cl)cc1C(=O)NCCc1ccc(S(=O)(=O)NC(=O)NC2CCCCC2)cc1` [GLYBURIDE], for which the outcome in assay [6] was Active. In addition, the Activity in [7] worked out at 475 pg/mL; in assay [8], 30 pg/mL.

Turning to `Cc1cc(O)c(C(=O)/C=C/c2c[nH]c3ccccc23)c(=O)o1`, the Activity was determined as 396 pg/mL in assay [2] and 41 pg/mL in assay [3].

As to `Cc1cc(O)c(C(=O)/C=C/c2ccc(F)cc2)c(=O)o1`, the values for the Activity in assay [2] and in assay [3] were 576 pg/mL and 30 pg/mL, respectively.

As to `Cc1cc(O)c(C(=O)/C=C/c2ccc(F)c(F)c2)c(=O)o1`, the Activity turned out to be 432 pg/mL in assay [2] and 76 pg/mL in assay [3].

Take `Cc1cc(O)c(C(=O)/C=C/c2ccoc2)c(=O)o1`: the Activity in assay [2] turned out to be 320 pg/mL; in assay [3], 171 pg/mL.

In the case of `Cc1cc(O)c(C(=O)/C=C/c2cc(F)cc(F)c2)c(=O)o1`, the Activity was determined as 172 pg/mL in assay [2] and 33 pg/mL in assay [3].

With `COc1cc(/C=C/C(=O)c2c(O)cc(C)oc2=O)ccc1O` (stereo in doubt; form 1) [listing 2 of 2 here], in assay [9], the outcome was Active.

`COc1ccc(/C=C/C(=O)c2c(O)cc(C)oc2=O)cc1OC`: the figures for the Activity in [2] and in assay [3] were 747 pg/mL and 80 pg/mL, respectively.

On to `CC(=O)Oc1ccccc1C(=O)O` [ASPIRIN], for which the Activity in assay [10] worked out at 330 pg/mL; in assay [11] it was 20 pg/mL.

In the case of `Cc1cc(O)c(C(=O)/C=C/c2ccc(O)c(O)c2)c(=O)o1`, the results for the Activity in [2] and in [3] were 243 pg/mL and 16 pg/mL, respectively.

Broadly, the EC50 is the concentration giving half of the maximal effect. For the compound `CCc1ccc(CCOc2ccc(CC3SC(=O)NC3=O)cc2)nc1` (configuration not stated) [PIOGLITAZONE], the result in assay [6] was Active. For the same compound, the Activity in assay [7] was determined as 812 pg/mL; in assay [8], 33 pg/mL. For the same compound, the EC50 in assay [12] worked out at 600 nM.

Turning to `Cc1cc(O)c(C(=O)/C=C/c2ccccn2)c(=O)o1`, the values for the Activity in assay [2] and in [3] were 396 pg/mL and 95 pg/mL, respectively.

`Cc1cc(O)c(C(=O)/C=C/c2ccccc2)c(=O)o1`: the Activity was 580 pg/mL in assay [2] and 38 pg/mL in assay [3].

For the compound `Cc1cc(O)c(C(=O)/C=C/c2ccsc2)c(=O)o1`, the Activity in [2] stood at 486 pg/mL; in assay [3] it was 193 pg/mL.
